# Source: PubChem
# E coli WT exp = blocks growth of wild type E. coli BW25113; actives 0.15% (n = 98,000); OD600 absorbance; growth inhibition, % at 100 µM;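 active = growth inhibition above about 50% at one test dose, limit read from the data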;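 note: growth measured after 20 h incubation at 37 °C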
# PLAP activator = human PLAP activation. purified PLAP enzyme, luminescent substrate read-out; active compounds read high. activation fold at 20 µM. actives 1.2% (n = 96,000); in the data active = activation fold above about 2
# Target sequence (P05187 whole entry, looked up): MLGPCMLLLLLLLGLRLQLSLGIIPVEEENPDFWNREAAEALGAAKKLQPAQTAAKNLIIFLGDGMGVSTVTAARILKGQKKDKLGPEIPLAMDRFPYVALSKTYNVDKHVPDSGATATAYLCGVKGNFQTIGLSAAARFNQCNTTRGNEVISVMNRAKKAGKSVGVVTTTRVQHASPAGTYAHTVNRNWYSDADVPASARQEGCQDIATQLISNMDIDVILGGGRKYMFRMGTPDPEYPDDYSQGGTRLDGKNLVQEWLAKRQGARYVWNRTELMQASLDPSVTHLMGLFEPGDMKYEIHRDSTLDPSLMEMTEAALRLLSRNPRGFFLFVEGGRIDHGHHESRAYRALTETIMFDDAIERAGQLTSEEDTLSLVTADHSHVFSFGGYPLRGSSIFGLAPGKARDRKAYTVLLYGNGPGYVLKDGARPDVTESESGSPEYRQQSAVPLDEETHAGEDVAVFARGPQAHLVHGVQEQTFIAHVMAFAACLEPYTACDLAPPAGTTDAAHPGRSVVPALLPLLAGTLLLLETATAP
# PostGolgi ctrl = growth of the yeast control strain, post-Golgi counter-screen. efflux-deficient yeast background strain, growth absorbance A615, 16 h. inhibition, % at 10 µM. actives 5% (n = 98,000). AID 738
# tolC growth inh = E. coli tolC mutant growth inhibition | growth inhibition, % at 10 µM (by protocol) | actives 2.2% (n = 65,000) | E. coli BW25113 tolC mutant growth, OD615;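 active = growth inhibition at or above a cutoff equal to the mean over every tested compound plus 3 SD, cut at about 60% in these data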;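 note: growth measured after 20 h incubation at 37 °C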
#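 Doses: one dose of 10 µM final / Material: E. coli BW25113 ΔtolC::kan, tolC deletion mutant strain / Buffer or medium: LB with kanamycin 50 µg/mL / Evaluation: percent growth inhibition / Detection: optical density read at 615 nm / Incubation: 37 °C, 20 h exposure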
# PostGolgi yeast = growth inhibition of a yeast mutant, post-Golgi transport screen. post-Golgi transport phenotypic cell assay. inhibition, % at 10 µM. actives 0.9% (n = 98,000). AID 739;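 note: yeast cells grown in 1536-well plates; yeast grown about 18 h at 30C before absorbance read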
# Numbers without * were called inactive; · = no result given. Rows were chosen to be rich in hits. Some 7.2% of all compounds tested hit in one or more screens of this group. Cut-off read from the data, not from the text of the source, unless noted: active = inhibition above about 30%; inactive = the rest.
SMILES,E coli WT exp,PLAP activator,PostGolgi ctrl,tolC growth inh,PostGolgi yeast
Cc1[nH]nc(-c2ccc(OCc3cnn(-c4ccccc4)c3)cc2O)c1Oc1ccc(F)cc1,-15,0.9,19,·,5
O=C(/C=C/c1ccccc1)NC(=S)NNC(=O)c1cccnc1,-6,1.7,16,·,1
C/C(=N\OC(=O)c1ccc(Cl)cc1)c1sc(-c2ccccc2)nc1C,-28,0.9,4,·,0
Cc1ccc(CNC(=O)CSCC(=O)O)cc1,-15,0.9,41*,·,4
CC1CCN(C(=O)c2cc(-c3ccccc3O)on2)CC1,2,1,35*,-1,-10
CCCCCCCCn1c(N2CCN(c3cccc(Cl)c3)CC2)nc2c1c(=O)[nH]c(=O)n2C,-10,1.7,5,·,-3
N#CC(c1nc2ccccc2nc1N1CCCC1)S(=O)(=O)c1cccs1 (stereo not drawn),5,1.4,6,36,3
C/C(=N\OC(=O)NC(C)C)c1sc(-c2ccc(Cl)cc2)nc1C,-2,1.2,36*,·,-2
CCOc1ccc(OCC)c(NC(=O)CN2CCN(c3cccc(C)c3)C(C)C2)c1 (stereo not drawn),-12,1.1,30*,29,2
COc1cccc(-c2nnc(SCC(=O)Nc3ccc(OC)c(OC)c3)n2N)c1,-10,0.9,-7,-12,-1
CCNS(=O)(=O)c1ccc(Br)c(OC)c1,7,0.8,7,·,-7
Cc1nc(N)sc1-c1csc(Nc2ccc(Cl)cn2)n1,-9,·,42*,20,-4
S=C(c1cn(CCOc2ccccc2)c2ccccc12)N1CCCC1,-10,1.4,18,·,-4
COC(=O)c1ccc(OC)c(CSc2nnc(COc3ccccc3)o2)c1,1,0.8,13,62*,10
CC(C)Sc1nc(N)nc(-c2cccs2)c1C#N,-3,0.8,80*,·,13
O=C(COC(=O)c1ccccc1[N+](=O)[O-])c1ccc(C2CCCCC2)cc1,-8,0.9,34*,·,-7
N#CCSc1nc2c(cc1C#N)CCCCCC2,-6,0.9,25,4,-3
c1ccc2c(c1)Cc1cc(CN3CCOCC3)ccc1-2,3,1.2,1,10,-11
COc1cc2c(C(=O)NCc3ccc(C)o3)cn(CC(C)C)c(=O)c2cc1OC,-8,1.3,-1,0,7
COc1cccc(/C=N/NC(=O)CC(=O)NCCc2ccc(OC)c(OC)c2)c1,3,1,4,·,-1
Cc1ccc(NC(=O)N/C=C/c2ccco2)c(C)c1,-3,2.4*,8,·,-7
CCCc1cc(=O)[nH]c(SCC)n1,4,0.9,1,-3,-1
COc1ccc(NC(=O)Cn2c(=O)sc3ccccc32)cc1,3,1,8,·,-15
Oc1ccc(C(=S)N2CCCCCC2)cc1,7,0.9,30*,·,-20
CC(C)CN(C(=O)c1ccc(=O)n(C)n1)c1nc2ccccc2s1,12,1.5,11,11,4
SMILES,E coli WT exp,PLAP activator,PostGolgi ctrl,tolC growth inh,PostGolgi yeast
CCOc1ccc(NC(=O)Nc2cc(C)ccc2F)cc1,-5,0.7,7,·,-6
Cc1cc(NC(=O)CCCS(=O)(=O)c2nc(-c3cccs3)cc(C(F)(F)F)n2)no1,-1,1,35*,4,13
O=[N+]([O-])c1cccc(/C=N/Nc2nccnc2Cl)c1,0,0.9,7,·,2
O=C(NNC1=C(C(=O)C(F)(F)F)CCC1)c1ccc(Cl)cc1,17,1.2,3,·,0
O=C(Oc1ccc(/C=N/Nc2ccccc2)cc1)c1ccccc1,-7,1,5,·,0
CC(=O)Nn1cnc2c(c1=O)C1(CCCCC1)Cc1ccccc1-2,0,1.4,22,·,-5
CC(C)(C)c1cc(NCCCn2ccnc2)n2ncc(-c3ccc(Cl)cc3)c2n1,2,1,93*,·,58*
Cn1c(=O)n(C/C=C/c2ccccc2)c(=O)c2c1nc1n2CCCN1c1ccc(F)cc1,-9,1.6,31*,35,2
O=C(CSc1nnc(Cc2cccs2)n1Cc1ccco1)Nc1ccc(Cl)cc1Cl,-24,1.3,25,95*,0
Cc1c(Br)c([N+](=O)[O-])nn1C(C)C(=O)N1CCCc2ccccc21 (stereo not drawn),-1,1.1,6,·,-1
Cc1ccc(CN(CC(=O)N/N=C/c2ccco2)S(=O)(=O)c2ccc(C)cc2)cc1,-14,1.3,3,·,-4
CCn1c(SCc2ccc(C(=O)OC)o2)nc2sc3c(c2c1=O)CCCC3,21,1.4,7,17,-3
O/N=C/c1cn(-c2ccccc2)nc1-c1ccc2c(c1)OCCO2,10,0.9,31*,·,8
O=C(c1cc(-c2ccccn2)nc2ccc(Br)cc12)N1CCc2ccccc2C1,-1,1.4,71*,·,30
O=C(CN1CCN(c2ccc(Cl)cc2)CC1)Nc1cccc(F)c1,-3,1,30*,51,9
CCC(=O)Nc1cc(-c2nn(C)c(=O)c3ccccc23)ccc1N1CCOCC1,-4,2*,-9,·,8
Cc1ccccc1-c1nc(S(=O)(=O)c2ccc(Br)cc2)c(NCc2cccnc2)o1,-11,1.7,31*,·,0
COCCCNC(=O)c1c(N)n(-c2cccc(S(N)(=O)=O)c2)c2nc3ccccc3nc12,4,1.5,-1,5,-7
Cc1sc2ncn(CC(=O)OC(C)C)c(=O)c2c1C,1,1.1,8,·,2
CC(C)C(=O)Nc1nnc(CCN2CCOCC2)s1,7,0.9,7,·,1
O=C(CC(=O)c1ccccc1O)c1cccc(F)c1,12,0.8,38*,89*,10
CCOC(=O)C1=C(NC(=O)c2ccc(Br)o2)Nc2ccccc2N=C1,-7,1.1,18,-19,5
Cc1cc(Cl)ccc1NC(=O)CSc1nnc(-c2ccncc2)n1Cc1ccco1,9,1.8,-7,6,0
COc1ccccc1/C=C/C(=O)N1CCOCC1,2,0.8,35*,·,-9
N=c1n(CCN2CCCC2)c2ccccc2n1CC(O)c1ccco1 (stereo not drawn),-2,1.2,25,-11,-5
SMILES,E coli WT exp,PLAP activator,PostGolgi ctrl,tolC growth inh,PostGolgi yeast
Cc1ccc(-n2ncc(C#N)c2/N=C/N(C)C)cc1,11,1,33*,14,-4
COCCn1nnnc1C(c1ccccc1OC)N1CCc2ccccc2C1 (stereo not drawn),·,·,·,6,·
CCc1cc(=O)oc2cc(C)c(CN3CCCC(C)C3)c(O)c12 (stereo not drawn),-3,1.4,0,8,33*
C=C(C)Cn1c(CCNC(=O)C(C)C)nc2ccccc21,7,1,41*,-9,-6
O=C(Nc1cccc(-c2cn3cccnc3n2)c1)c1ccc(Br)o1,6,0.8,33*,-14,-16
COCCCNC(=O)c1cc2c(=O)n(C)c3ccccc3c2n1C,5,1.1,39*,0,22
